{"data": "Assay results from different studies", "matrix": "plasma"}
{"SMILES": "N#C[C@@]1(c2ccc3c(N)ncnn23)O[C@H](CO)[C@@H](O)[C@H]1O", "host": "male CD-1 mouse", "route": "oral", "dose": "10 mg/kg", "bioavailability [%]": 57}
{"SMILES": "N[C@@H](CSSC[C@H](N)C(=O)O)C(=O)O", "host": "Kunming mouse", "route": "oral", "dose": "50 mg/kg", "bioavailability [%]": 15.1}
{"SMILES": "Cc1c(C(=O)Nc2ccc(F)c(Cl)c2)sc(N)c1C(N)=O", "host": "male CD-1 mouse", "route": "oral", "dose": "10 mg/kg", "bioavailability [%]": 46}
{"SMILES": "COc1nc(-c2cc(C)c(N[C@@H](C)c3ccc(F)cc3)nn2)ccc1-n1cnc(C)c1", "host": "male CD-1 mouse", "route": "oral", "dose": "5 mg/kg", "notes": "single dose", "bioavailability [%]": 63.1}
{"SMILES": "CC[C@H](C)[C@@H]1NC(=O)[C@@](C)(NC(=O)[C@H](CCCNC(=N)N)NC(=O)[C@H](CC(C)C)NC(=O)[C@@H](NC(=O)[C@H](CCC(N)=O)NC(=O)[C@H](CC(C)C)NC(C)=O)[C@@H](C)O)CCCC=CCCC[C@@](C)(C(=O)N[C@@H](CC(C)C)C(=O)N[C@@H](Cc2ccc3ccccc3c2)C(N)=O)NC(=O)[C@H](CCCNC(=N)N)NC(=O)[C@H](CCC(N)=O)NC1=O", "host": "male BALB/c mouse", "route": "intraperitoneal", "dose": "5 mg/kg", "bioavailability [%]": 81.1}
{"SMILES": "CCc1ccc(Cc2cc([C@@H]3O[C@H](CO)[C@@H](O)[C@H](O)[C@H]3O)cc3c2CCC3)cc1", "host": "male C57BL/6 mouse", "route": "oral", "dose": "1 mg/kg", "bioavailability [%]": 89}
{"SMILES": "O=C1Nc2cc(F)cc(F)c2C(=O)CCc2ccccc21", "host": "male Swiss mouse", "route": "oral", "bioavailability [%]": "~20"}
{"SMILES": "CSc1cc(Oc2ccnc3[nH]c(=O)cnc23)ccc1NC(=O)Nc1cc(C(C)(C)C)nn1-c1ccccc1", "host": "BALB/c mouse", "route": "oral", "dose": "10 mg/kg", "bioavailability [%]": 58}
{"SMILES": "Cc1nc2ccccc2n1Cc1ccc(C(=O)NO)cc1F", "host": "male CD-1 mouse", "route": "oral", "dose": "30 mg/kg", "bioavailability [%]": "~21"}
{"SMILES": "c1ccc2[nH]c(CNc3nc(N4CCOCC4)nc4c3ncn4-c3ccsc3)nc2c1", "host": "mouse", "route": "intravenous", "dose": "1 mg/kg", "bioavailability [%]": 0}
{"SMILES": "CC(C)(NC(=O)O[C@@H]1CN2CCC1CC2)c1csc(-c2ccc(F)cc2)n1", "host": "CD-1 mouse", "route": "oral", "dose": "10 mg/kg", "bioavailability [%]": 74}
{"SMILES": "CCN1CCN(Cc2cc(NC(=O)c3ccc(C)c(-c4ccc5nc(NC(=O)C6CC6)cn5n4)c3)cc(C(F)(F)F)c2)CC1", "host": "Swiss mouse", "route": "oral", "dose": "10 mg/kg", "bioavailability [%]": 4}
{"SMILES": "COc1cc(OC)c2nccc(N3CCc4c(cc(Cn5ccnc5)cc4-c4cn(C)nc4C(F)(F)F)C3=O)c2c1", "host": "male CD-1 mouse", "route": "oral", "dose": "50 mg/kg", "bioavailability [%]": 452}
{"SMILES": "Oc1ccc(C(c2ccc(O)cc2)(C(F)(F)F)C(F)(F)F)cc1", "host": "mouse", "route": "oral", "dose": "34 mg/kg", "notes": "single dose", "bioavailability [%]": "3 to 6"}
{"SMILES": "Cc1ccc2cncc(N3CCc4c(cc(Cn5ccnc5)cc4-c4cn(C)nc4C(F)(F)F)C3=O)c2c1", "host": "male CD-1 mouse", "route": "oral", "dose": "10 mg/kg", "bioavailability [%]": 35}
{"SMILES": "Nc1ccc(-c2ccc3ncc4ccc(=O)n(-c5cccc(C(F)(F)F)c5)c4c3c2)cn1", "host": "male Swiss mouse", "route": "oral", "dose": "10 mg/kg", "bioavailability [%]": 54}
{"SMILES": "CCOc1ccc(Cc2cc([C@@H]3O[C@H](CO)[C@@H](O)[C@H](O)[C@H]3O)ccc2Cl)cc1", "host": "male C57BL/6 mouse", "route": "oral", "dose": "1 mg/kg", "bioavailability [%]": 67}
{"SMILES": "CNC(=O)c1cc(OC)cc2c(N3CCc4c(cc(Cn5ccnc5)cc4-c4cn(C)nc4C(F)(F)F)C3=O)ccnc12", "host": "male CD-1 mouse", "route": "oral", "dose": "50 mg/kg", "bioavailability [%]": 263}
